From ChEMBL document CHEMBL1821668, “Isolation and characterization of aphidicolin and chlamydosporol derivatives from Tolypocladium inflatum” (J Nat Prod, 2011) come the findings set out here.

Experiment [1] in a line: Cytotoxicity against human MGC cells after 72 hrs by MTS assay. Format: functional, cell-based. Summed up:
(§1)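 Triplicate wells seeded at (2–5) × 10^3 cells each, depending on growth rate, and left overnight to attach. Medium was then replaced with medium containing test compound at serial dilutions from 100 mM DMSO stocks, or 0.1% DMSO. Incubation was 72 h at 37 °C in humidified 5% CO2. MTS was added in the dark, with a 90 min read-out incubation at 37 °C.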

The next experiment deals with PANC-1. Nature of the experiment: Cytotoxicity against human PANC1 cells after 72 hrs by MTS assay. It counts as functional, cell-based. The note with it: PANC-1, 72 h. Summed up:
as §1
(In general: Formazan colour is commonly taken as a measure of viable cells.)

A short description of experiment [2]: Cytotoxicity against human Hep3B2 cells after 72 hrs by MTS assay. Format: functional, cell-based, Hep 3B2. Particulars: Hep3B. In short, it runs like this: as §1
For the next experiment, the system named is A549. The experiment can be described thus: Cytotoxicity against human A549 cells after 72 hrs by MTS assay. It counts as functional, cell-based. The note with it: A549, 72 h. In short, it runs like this: as §1
Experiment [3] is described as follows: Cytotoxicity against human EC109 cells after 72 hrs by MTS assay. Format: functional, cell-based. The note with it: ECa-109, 72 h. In short, it runs like this:
as §1

The next experiment has as its system A-375. The experiment can be described thus: Cytotoxicity against human A375 cells after 72 hrs by MTS assay. It counts as functional, cell-based. Particulars: A-375, 72 h. Summed up:
as §1

Another experiment concerns MCF7. Nature of the experiment: Cytotoxicity against human MCF7 cells after 72 hrs by MTS assay. The note with it: MCF7, 72 h. Format: functional, cell-based. In short, it runs like this:
as §1

Experiment [4] is described as follows: Cytotoxicity against human CNE1-LMP1 cells after 72 hrs by MTS assay. Format: functional, cell-based. The note with it: CNE1-LMP1, 72 h. In short, it runs like this:
as §1

The test system of a further experiment is HaCaT. Nature of the experiment: Cytotoxicity against human HaCaT cells after 72 hrs by MTS assay. It counts as functional, cell-based. In short, it runs like this:
as §1

`C[C@@]12CO[C@H](c3ccc(O)cc3)O[C@@H]1CC[C@@]1(C)[C@H]2CC[C@H]2C[C@@H]3C[C@@]21CC[C@]3(O)CO` [INFLATIN A]: the IC50 (as a rule, the point on the concentration scale where inhibition reaches its midpoint) amounted to 54.5 µM in experiment [1]; 19.9 µM in the experiment on PANC-1; 14.8 µM in experiment [2]; 75.3 µM in the experiment with A549; 47.1 µM in experiment [3]; 47.3 µM in the experiment with A-375. In addition, the values for the concentration for half-maximal inhibition (IC50) (with MCF7; in experiment [4]; with HaCaT) were 33.5 µM, 39.1 µM and 49.1 µM, respectively.
On to `CC(=O)OC[C@@]1(O)CC[C@]23C[C@H]1C[C@@H]2CC[C@H]1[C@]2(C)CO[C@H](c4ccc(O)cc4)O[C@@H]2CC[C@@]13C` [INFLATIN B], for which the IC50 is more than 100 µM in experiment [1]; 53.2 µM with PANC-1; 7.3 µM in experiment [2]; 25 µM in the experiment on A549; 70.8 µM in experiment [3]; 25.5 µM in the experiment with A-375. Also, the figures for the concentration for half-maximal inhibition (IC50) (with MCF7; in [4]; in the experiment with HaCaT) were 75.2 µM, 15 µM and 55.1 µM, respectively.
As to `COc1cc(=O)oc2c1[C@H](O)O[C@@H](C)[C@H]2C` [INFLATIN C], the IC50 (in experiment [1]; with PANC-1; in experiment [2]; in the experiment on A549; in experiment [3]; with A-375) was more than 100 µM in each case. The IC50 (with MCF7; in [4]; in the experiment on HaCaT) was more than 100 µM throughout.
For the compound `COc1cc(=O)oc2c1[C@H](O[C@@H]1O[C@@H](C)[C@@H](C)c3oc(=O)cc(OC)c31)O[C@@H](C)[C@H]2C` [INFLATIN D], the half-inhibitory concentration (IC50) (in experiment [1]; in the experiment on PANC-1; in experiment [2]; in the experiment with A549; in experiment [3]; in the experiment on A-375) was more than 100 µM each time. Moreover, the IC50 (with MCF7; in experiment [4]; with HaCaT) was more than 100 µM throughout.
Take `COc1cc(=O)oc2c1[C@H](O[C@@H]1O[C@@H](C)[C@@H](C)c3oc(=O)cc(OC)c31)O[C@@H](C)[C@@H]2C` [INFLATIN E]: the IC50 (in [1]; with PANC-1; in experiment [2]; in the experiment with A549; in experiment [3]; with A-375) was more than 100 µM each time. The IC50 (in the experiment with MCF7; in [4]; with HaCaT) was more than 100 µM throughout.
For `COc1cc(=O)oc2c1[C@H](O[C@@H]1O[C@@H](C)[C@H](C)c3oc(=O)cc(OC)c31)O[C@@H](C)[C@@H]2C` [INFLATIN F], the 50% inhibitory concentration (IC50) is more than 100 µM in [1]; more than 100 µM with PANC-1; 57.5 µM in experiment [2]; more than 100 µM in the experiment on A549; more than 100 µM in experiment [3]; more than 100 µM with A-375. For the same compound, the IC50 (with MCF7; in [4]; in the experiment with HaCaT) was more than 100 µM in each case.
Consider `CC(=O)O[C@H]1C(=O)[C@@]2(C)[C@H]([C@H](OC(=O)c3ccccc3)[C@]3(O)C[C@H](OC(=O)[C@H](O)[C@@H](NC(=O)c4ccccc4)c4ccccc4)C(C)=C1C3(C)C)[C@]1(OC(C)=O)CO[C@@H]1C[C@@H]2O` [PACLITAXEL], for which the 50% inhibitory concentration (IC50) turned out to be 0.0064 µM in [1]; 0.0011 µM in the experiment on PANC-1; 1.6e-05 µM in experiment [2]; 0.03 µM in the experiment with A549; 0.14 µM in [3]; 0.0089 µM in the experiment with A-375. The IC50 with MCF7 is 0.014 µM; in experiment [4], 0.0042 µM; with HaCaT it was 0.024 µM.
